Laboratory results taken from ChEMBL document CHEMBL5149989, “Interplay among Conformation, Intramolecular Hydrogen Bonds, and Chameleonicity in the Membrane Permeability and Cyclophilin A Binding of Macrocyclic Peptide Cyclosporin O Derivatives” (J Med Chem, 2021).
Non-standard residues stand in square brackets, D forms with d. Residues, ends and D or L forms follow the SMILES beside them. NMeL = CN[C@@H](CC(C)C)C(=O)O; NMeV = CN[C@H](C(=O)O)C(C)C; Nva = CCC[C@H](N)C(=O)O; Sar = CNCC(=O)O

How the values were obtained:
[1] = Permeability in PBS buffer measured after 18 hrs by PAMPA based LC-MS analysis; type: ADME; details: read-out: permeability
[2] = Effective permeability in PBS buffer assessed as mass retention measured after 18 hrs by PAMPA based LC-MS analysis; type: ADME
[3] = Permeability across apical to basal side in human Caco-2 cells measured at 0.5 to 2 hrs by LC-MS analysis; type: ADME, cell-based; details: time 0.5-2 hrs; for Papp A→B: read-out: permeability
[4] = Permeability across apical to basal side in human Caco-2 cells assessed as drug recovery measured at 0.5 to 2 hrs by LC-MS analysis relative to control; type: ADME, cell-based; details: time 0.5-2 hrs, read-out: Drug recovery
[5] = Permeability across basal to apical side in human Caco-2 cells measured at 0.5 to 2 hrs by LC-MS analysis; type: ADME, cell-based; details: time 0.5-2 hrs, read-out: permeability
[6] = Permeability across basal to apical side in human Caco-2 cells assessed as drug recovery measured at 0.5 to 2 hrs by LC-MS analysis relative to control; type: ADME, cell-based; details: time 0.5-2 hrs, read-out: Drug recovery
[7] = Permeability across apical to basal side in human Caco-2 cells preincubated with verapamil for 30 mins followed by compound addition measured at 0.5 to 2 hrs by LC-MS analysis; type: ADME, cell-based; details: Caco-2, with verapamil (concentration not stated), time 0.5-2 hrs, read-out: permeability
[8] = Permeability across apical to basal side in human Caco-2 cells assessed as drug recovery preincubated with verapamil for 30 mins followed by compound addition measured at 0.5 to 2 hrs by LC-MS analysis relative to control; type: ADME, cell-based; details: for recovery: Caco-2, with verapamil (concentration not stated), time 1-2.5 hrs, read-out: Drug recovery
[9] = Tmax in ICR mouse at 20 mg/kg, po measured after 0.25 to 24 hrs by LC-MS/MS analysis; type: ADME, organism-based; details: in vivo, time 0.25-24 hrs
[10] = AUCinfinity in ICR mouse at 20 mg/kg, po measured after 0.25 to 24 hrs by LC-MS/MS analysis; type: ADME, organism-based; design: dose 20 mg/kg, time upper 24 hrs, time lower 0.25 hrs, route po; details: in vivo
[11] = Cmax in ICR mouse at 20 mg/kg, po measured after 0.25 to 24 hrs by LC-MS/MS analysis; type: ADME, organism-based; design: time upper 24 hrs, time lower 0.25 hrs, dose 20 mg/kg, route po; details: in vivo
[12] = Clearance in ICR mouse at 20 mg/kg, po measured after 0.25 to 24 hrs by LC-MS/MS analysis; type: ADME, organism-based; details: in vivo, time 0.25-24 hrs
Method in brief: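 Male ICR mice (9 weeks, 33−37 g) given 20 mg/kg (10 mL/kg) by oral gavage. Plasma obtained by centrifugation at 4 °C, protein-precipitated with 4 volumes acetonitrile, and analysed by LC-MS/MS.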

[13] = Apparent volume of distribution in ICR mouse at 20 mg/kg, po measured after 0.25 to 24 hrs by LC-MS/MS analysis; type: ADME, organism-based; details: in vivo, time 0.25-24 hrs
[14] = Half life in ICR mouse at 20 mg/kg, po measured after 0.25 to 24 hrs by LC-MS/MS analysis; type: ADME, organism-based; details: in vivo, time 0.25-24 hrs
[15] = Oral bioavailability in ICR mouse at 20 mg/kg measured after 0.25 to 24 hrs by LC-MS/MS analysis; type: ADME, organism-based; details: in vivo, time 0.25-24 hrs
Method in brief: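 Male ICR mice received 5 mg/kg iv via tail vein or 20 mg/kg po by gavage. Plasma was sampled serially up to 24 h via the saphenous vein, acetonitrile-precipitated and quantified by LC-MS/MS. F was derived from the po and iv AUC∞ values.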

[16] = Ratio of drug level in brain to plasma in ICR mouse plasma at 1 uM preincubated for 10 mins followed by compound addition measured after 60 mins by LC-MS/MS analysis; type: ADME, cell-free; details: read-out: BPR
[17] = Potency index, ratio of cyclosporin A BPR to test compound BPR for drug level in ICR mouse at 1 uM; type: ADME; details: in vivo
[18] = target: Peptidyl-prolyl cis-trans isomerase A (Homo sapiens, UniProt P62937); assay: Binding affinity to CypA (unknown origin) assessed as inhibition constant by isomer specific proteolysis assay
[19] = Half life in ICR mouse at 5 mg/kg, iv measured after 0.08 to 24 hrs by LC-MS/MS analysis; details: in vivo
[20] = AUCinfinity in ICR mouse at 5 mg/kg, iv measured after 0.08 to 24 hrs by LC-MS/MS analysis; details: in vivo
[21] = Volume of distribution at steady state in ICR mouse at 5 mg/kg, iv measured after 0.08 to 24 hrs by LC-MS/MS analysis; details: in vivo, read-out: Vdss

Sequence of Peptidyl-prolyl cis-trans isomerase A (P62937 whole entry): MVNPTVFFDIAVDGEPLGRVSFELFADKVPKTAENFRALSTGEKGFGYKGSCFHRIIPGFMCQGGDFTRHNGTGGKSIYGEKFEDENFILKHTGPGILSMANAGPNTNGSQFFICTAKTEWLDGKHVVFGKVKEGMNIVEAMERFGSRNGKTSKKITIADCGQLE

| Papp at 18 h [1] [×10⁻⁶ cm/s] | Activity [2] [%] | recovery [4] [%] | Papp B→A [5] [×10⁻⁶ cm/s] | recovery [6] [%] | Papp A→B [7] [×10⁻⁶ cm/s] | Ki [18] [µM] | Papp A→B [3] [×10⁻⁶ cm/s] | recovery [8] [%] | Compound | further results |
| --- | --- | --- | --- | --- | --- | --- | --- | --- | --- | --- |
| 0.29 | 84 | 82 | 2.88 | 82 | 0.69 | 2.3 |  |  | CCC[C@@H]1NC(=O)[C@H](CC(C)C)N(C)C(=O)[C@H](C(C)C)N(C)C(=O)[C@H](CC(C)C)N(C)C(=O)[C@H](CC(C)C)N(C)C(=O)[C@@H](C)NC(=O)[C@H](C)NC(=O)[C@H](CC(C)C)N(C)C(=O)[C@H](C(C)C)NC(=O)[C@H](CC(C)C)N(C)C(=O)CN(C)C1=O (cyclo(A[dA][NMeL][NMeL][NMeV][NMeL][Nva][Sar][NMeL]V[NMeL])) | permeability [3]: 0.29 10^-6 cm/s; Drug recovery ([8]; caco-2, time 1-2.5 hrs): 123%; Tmax [9]: 0.8 h; AUC [10]: 4080 ng·h/mL; Cmax [11]: 1600 ng/mL; CL/F [12]: 82 mL/min/kg; Vz [13]: 22.2 L/kg; half-life [14]: 3.1 h; F [15]: 12%; Kp at 1 h, 1 µM [16]: 0.62; Ratio [17]: 5; half-life [19]: 4.8 h; AUC [20]: 8500 ng·h/mL; Vd [21]: 4 L/kg |
| < 0.004 | 60 | 76 | 5.17 | 88 | 0.07 | 3 | 0.05 | 112 | CCC[C@@H]1NC(=O)[C@H](CC(C)C)N(C)C(=O)[C@H](C(C)C)N(C)C(=O)[C@H](CC(C)C)N(C)C(=O)[C@H](CC(C)C)N(C)C(=O)[C@@H](C)NC(=O)[C@H](CCC(N)=O)NC(=O)[C@H](CC(C)C)N(C)C(=O)[C@H](C(C)C)NC(=O)[C@H](CC(C)C)N(C)C(=O)CN(C)C1=O |  |
| 0.06 | 74 | 66 | 0.61 | 65 | 0.34 | > 20 | 0.07 | 107 | CCC[C@@H]1NC(=O)[C@H](CC(C)C)N(C)C(=O)[C@H](CC(C)C)N(C)C(=O)[C@H](CC(C)C)N(C)C(=O)[C@H](CC(C)C)N(C)C(=O)[C@@H](C)NC(=O)[C@H](C)NC(=O)[C@H](CC(C)C)N(C)C(=O)[C@H](C(C)C)NC(=O)[C@H](CC(C)C)N(C)C(=O)CN(C)C1=O |  |

Continued, compound first:

| Compound | Papp at 18 h [1] [×10⁻⁶ cm/s] | Activity [2] [%] | recovery [4] [%] | Papp B→A [5] [×10⁻⁶ cm/s] | recovery [6] [%] | Papp A→B [7] [×10⁻⁶ cm/s] | Ki [18] [µM] | Papp A→B [3] [×10⁻⁶ cm/s] | recovery [8] [%] | further results |
| --- | --- | --- | --- | --- | --- | --- | --- | --- | --- | --- |
| CC(C)NCC(O)COc1cccc2ccccc12 (configuration not stated) [PROPRANOLOL] |  |  |  |  |  |  |  | 20 |  |  |
| CCC[C@@H]1NC(=O)[C@H](CC(C)C)N(C)C(=O)[C@H](CC(C)C)N(C)C(=O)[C@H](CC(C)C)N(C)C(=O)[C@H](CC(C)C)N(C)C(=O)[C@@H](C)NC(=O)[C@H](CCC(N)=O)NC(=O)[C@H](CC(C)C)N(C)C(=O)[C@H](C(C)C)NC(=O)[C@H](CC(C)C)N(C)C(=O)CN(C)C1=O (cyclo([NMeL][NMeL][NMeL][NMeL][Nva][Sar][NMeL]V[NMeL]Q[dA])) | < 0.009 | 75 | 89 | 8.6 | 87 | 0.18 | > 20 | 0.12 | 110 |  |
| CC(C)NCC(O)COc1ccc(CC(N)=O)cc1 (configuration not stated) [ATENOLOL] |  |  | 88 |  | 85 |  |  |  | 78 |  |
